Test results from ChEMBL document CHEMBL1165965, “Synthesis and structure-activity relationships of 1,2,3,4-tetrahydropyrido[2,3-b]pyrazines as potent and selective inhibitors of the anaplastic lymphoma kinase” (Bioorg Med Chem, 2010).

How the values were obtained:
[1] = molecular target: Casein kinase II subunit alpha' (Homo sapiens) (UniProt P19784); assay: Inhibition of CSNK2A2 at 1 uM
Outline: (§1)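 Single-concentration screen using Ambit Bioscience KINOMEscan technology across a panel of 250–400 kinases. Per-kinase inhibition from this screen was summarized as S(90), the fraction of kinases inhibited by more than 90%.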

[2] = molecular target: T1, Cyclin-dependent kinase-like 2 (Homo sapiens) (UniProt Q92772); assay: Inhibition of CDKL2 at 1 uM
T1 sequence (whole entry): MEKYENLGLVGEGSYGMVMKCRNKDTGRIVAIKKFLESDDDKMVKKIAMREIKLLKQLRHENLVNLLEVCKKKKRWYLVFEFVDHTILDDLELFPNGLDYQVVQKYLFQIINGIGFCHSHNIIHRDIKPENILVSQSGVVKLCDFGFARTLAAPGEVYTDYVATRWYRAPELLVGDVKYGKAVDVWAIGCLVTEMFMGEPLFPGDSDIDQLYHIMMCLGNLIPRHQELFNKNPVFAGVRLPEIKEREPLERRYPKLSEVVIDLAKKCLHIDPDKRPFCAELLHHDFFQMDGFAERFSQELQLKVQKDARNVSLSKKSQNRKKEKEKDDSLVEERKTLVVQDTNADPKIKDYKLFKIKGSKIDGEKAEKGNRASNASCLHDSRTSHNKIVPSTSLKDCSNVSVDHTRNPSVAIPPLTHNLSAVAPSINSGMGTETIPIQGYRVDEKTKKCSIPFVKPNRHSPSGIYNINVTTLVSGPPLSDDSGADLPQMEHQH

[3] = molecular target: Platelet-derived growth factor receptor alpha (Homo sapiens) (UniProt P16234); assay: Inhibition of PDGFRA at 1 uM
[4] = molecular target: Tyrosine-protein kinase Fgr (Homo sapiens) (UniProt P09769); assay: Inhibition of FGR at 1 uM
Outline: (§2)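 Single-concentration screen on the Ambit KINOMEscan platform, run against a panel of 250–400 kinases. Per-kinase inhibition was also summarized as S(90), the fraction of kinases inhibited by more than 90%.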

[5] = molecular target: Serine/threonine-protein kinase 35 (Homo sapiens) (UniProt Q8TDR2); assay: Inhibition of STK35 at 1 uM
[6] = molecular target: Focal adhesion kinase 1 (Homo sapiens) (UniProt Q05397); assay: Inhibition of FAK at 1 uM; outline: as §1
[7] = molecular target: T2, Serine/threonine-protein kinase 4 (Homo sapiens) (UniProt Q13043); assay: Inhibition of MST1 at 1 uM
T2 sequence (whole entry): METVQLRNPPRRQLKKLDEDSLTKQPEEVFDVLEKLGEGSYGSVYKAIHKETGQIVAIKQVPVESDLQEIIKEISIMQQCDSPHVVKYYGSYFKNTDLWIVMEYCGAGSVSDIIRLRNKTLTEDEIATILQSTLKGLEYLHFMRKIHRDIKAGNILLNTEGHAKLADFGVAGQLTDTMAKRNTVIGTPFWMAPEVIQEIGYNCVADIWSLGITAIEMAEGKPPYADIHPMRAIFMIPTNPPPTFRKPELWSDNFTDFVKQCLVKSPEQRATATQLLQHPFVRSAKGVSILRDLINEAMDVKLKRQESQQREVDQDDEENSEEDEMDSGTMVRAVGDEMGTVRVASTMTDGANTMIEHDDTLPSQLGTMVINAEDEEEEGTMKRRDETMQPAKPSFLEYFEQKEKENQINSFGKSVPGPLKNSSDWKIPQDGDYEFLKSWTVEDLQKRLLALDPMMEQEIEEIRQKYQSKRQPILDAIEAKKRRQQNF

[8] = molecular target: 5'-AMP-activated protein kinase catalytic subunit alpha-2 (Homo sapiens) (UniProt P54646); assay: Inhibition of AMPK-alpha2 at 1 uM
Outline: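 Ambit KINOMEscan screen at a single concentration across a 250–400 kinase panel, recorded as percent inhibition. Selectivity was expressed as S(90), the fraction of kinases inhibited >90%.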

[9] = molecular target: Homeodomain-interacting protein kinase 1 (Homo sapiens) (UniProt Q86Z02); assay: Inhibition of HIPK1 at 1 uM; outline: as §2
[10] = test system: Phosphatidylinositol 4,5-bisphosphate 3-kinase catalytic subunit alpha isoform (Homo sapiens), P42336 [E545K]; assay: Inhibition of PIK3CA E545K mutant at 1 uM
[11] = molecular target: T3, Serine/threonine-protein kinase RIO1 (Homo sapiens) (UniProt Q9BRS2); assay: Inhibition of RIOK1 at 1 uM
T3 sequence (whole entry): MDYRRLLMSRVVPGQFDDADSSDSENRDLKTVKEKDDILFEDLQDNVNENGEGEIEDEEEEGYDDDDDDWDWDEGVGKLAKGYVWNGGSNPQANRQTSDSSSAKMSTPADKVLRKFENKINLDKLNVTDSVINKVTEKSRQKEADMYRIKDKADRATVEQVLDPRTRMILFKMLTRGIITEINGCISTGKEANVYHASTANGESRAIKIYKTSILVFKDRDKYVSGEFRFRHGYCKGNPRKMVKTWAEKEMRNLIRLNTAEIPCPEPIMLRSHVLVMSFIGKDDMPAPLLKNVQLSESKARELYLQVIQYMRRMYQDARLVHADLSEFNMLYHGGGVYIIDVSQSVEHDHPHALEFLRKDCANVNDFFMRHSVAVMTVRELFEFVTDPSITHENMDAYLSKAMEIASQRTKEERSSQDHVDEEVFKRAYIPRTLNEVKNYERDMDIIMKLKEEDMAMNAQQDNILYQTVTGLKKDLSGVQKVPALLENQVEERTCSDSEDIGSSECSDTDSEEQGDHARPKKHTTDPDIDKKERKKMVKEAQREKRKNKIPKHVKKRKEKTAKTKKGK

Chain of Serine/threonine-protein kinase 35 (Homo sapiens) (Q8TDR2 whole entry): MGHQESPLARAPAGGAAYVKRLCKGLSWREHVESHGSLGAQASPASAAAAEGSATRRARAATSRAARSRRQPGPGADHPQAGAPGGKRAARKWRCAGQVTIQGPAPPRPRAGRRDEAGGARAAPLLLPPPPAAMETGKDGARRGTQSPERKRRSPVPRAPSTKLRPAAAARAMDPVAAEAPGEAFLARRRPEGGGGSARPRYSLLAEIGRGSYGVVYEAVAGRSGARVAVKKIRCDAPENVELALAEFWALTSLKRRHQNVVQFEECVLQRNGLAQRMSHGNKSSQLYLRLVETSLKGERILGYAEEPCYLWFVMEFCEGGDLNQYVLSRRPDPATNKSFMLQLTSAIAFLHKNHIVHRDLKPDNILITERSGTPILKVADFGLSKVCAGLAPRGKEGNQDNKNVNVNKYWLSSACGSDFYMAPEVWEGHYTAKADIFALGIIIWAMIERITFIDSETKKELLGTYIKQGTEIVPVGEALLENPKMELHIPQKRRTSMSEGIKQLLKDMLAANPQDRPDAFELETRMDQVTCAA
Chain of Phosphatidylinositol 4,5-bisphosphate 3-kinase catalytic subunit alpha isoform (Homo sapiens), P42336 [E545K] (P42336 whole entry E545K, canonical isoform): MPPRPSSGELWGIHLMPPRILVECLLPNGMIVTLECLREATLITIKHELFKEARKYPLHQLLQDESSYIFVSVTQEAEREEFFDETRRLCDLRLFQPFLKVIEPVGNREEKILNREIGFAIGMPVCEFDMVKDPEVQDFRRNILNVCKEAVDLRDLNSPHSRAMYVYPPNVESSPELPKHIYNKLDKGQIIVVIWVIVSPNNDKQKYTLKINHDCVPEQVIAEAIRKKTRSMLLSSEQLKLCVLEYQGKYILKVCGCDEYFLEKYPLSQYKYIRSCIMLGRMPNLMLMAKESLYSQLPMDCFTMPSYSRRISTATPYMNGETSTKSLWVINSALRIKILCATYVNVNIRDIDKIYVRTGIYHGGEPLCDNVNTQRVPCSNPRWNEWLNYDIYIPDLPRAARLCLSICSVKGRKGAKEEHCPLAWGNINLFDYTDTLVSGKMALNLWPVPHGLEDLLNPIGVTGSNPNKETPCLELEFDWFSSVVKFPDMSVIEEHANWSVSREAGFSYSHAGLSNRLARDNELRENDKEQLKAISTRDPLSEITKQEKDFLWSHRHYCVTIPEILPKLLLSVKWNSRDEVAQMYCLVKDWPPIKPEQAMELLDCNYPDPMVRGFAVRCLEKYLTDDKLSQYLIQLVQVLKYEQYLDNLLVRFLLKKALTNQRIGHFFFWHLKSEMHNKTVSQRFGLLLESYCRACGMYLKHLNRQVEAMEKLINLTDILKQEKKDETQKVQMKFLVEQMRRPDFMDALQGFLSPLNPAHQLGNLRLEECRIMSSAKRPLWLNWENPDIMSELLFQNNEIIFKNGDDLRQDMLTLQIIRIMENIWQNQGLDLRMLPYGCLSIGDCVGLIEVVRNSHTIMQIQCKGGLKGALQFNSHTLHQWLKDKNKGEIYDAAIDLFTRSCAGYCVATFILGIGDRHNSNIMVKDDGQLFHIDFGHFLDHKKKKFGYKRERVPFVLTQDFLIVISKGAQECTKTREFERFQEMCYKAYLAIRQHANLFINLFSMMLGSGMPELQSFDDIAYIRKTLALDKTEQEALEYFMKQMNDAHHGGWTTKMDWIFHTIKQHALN
Chain of Casein kinase II subunit alpha' (Homo sapiens) (P19784 whole entry, looked up): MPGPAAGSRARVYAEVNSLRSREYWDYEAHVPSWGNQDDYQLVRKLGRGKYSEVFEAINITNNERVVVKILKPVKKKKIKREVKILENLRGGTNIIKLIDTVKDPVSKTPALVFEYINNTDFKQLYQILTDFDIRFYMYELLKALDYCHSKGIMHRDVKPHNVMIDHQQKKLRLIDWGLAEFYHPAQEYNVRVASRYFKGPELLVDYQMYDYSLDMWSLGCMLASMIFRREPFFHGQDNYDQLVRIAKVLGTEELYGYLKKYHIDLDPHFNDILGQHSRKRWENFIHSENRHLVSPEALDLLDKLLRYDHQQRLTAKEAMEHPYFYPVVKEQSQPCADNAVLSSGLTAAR
Chain of 5'-AMP-activated protein kinase catalytic subunit alpha-2 (Homo sapiens) (P54646 whole entry, looked up): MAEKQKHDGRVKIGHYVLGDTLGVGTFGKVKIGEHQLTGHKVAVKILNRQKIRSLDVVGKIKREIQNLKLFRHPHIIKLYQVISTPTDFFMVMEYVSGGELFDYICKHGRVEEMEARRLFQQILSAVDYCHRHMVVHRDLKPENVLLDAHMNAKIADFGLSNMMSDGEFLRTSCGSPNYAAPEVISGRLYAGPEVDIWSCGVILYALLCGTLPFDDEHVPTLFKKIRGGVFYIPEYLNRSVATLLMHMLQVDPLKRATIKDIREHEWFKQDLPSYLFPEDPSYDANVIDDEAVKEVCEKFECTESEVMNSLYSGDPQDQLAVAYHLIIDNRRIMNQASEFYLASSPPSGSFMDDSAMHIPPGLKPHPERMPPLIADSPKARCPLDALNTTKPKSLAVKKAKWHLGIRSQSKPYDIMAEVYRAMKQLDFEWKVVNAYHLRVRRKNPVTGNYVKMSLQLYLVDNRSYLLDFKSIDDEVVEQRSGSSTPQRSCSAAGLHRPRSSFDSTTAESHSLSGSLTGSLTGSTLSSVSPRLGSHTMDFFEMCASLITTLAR
Chain of Focal adhesion kinase 1 (Homo sapiens) (Q05397 2-1052 limits assumed): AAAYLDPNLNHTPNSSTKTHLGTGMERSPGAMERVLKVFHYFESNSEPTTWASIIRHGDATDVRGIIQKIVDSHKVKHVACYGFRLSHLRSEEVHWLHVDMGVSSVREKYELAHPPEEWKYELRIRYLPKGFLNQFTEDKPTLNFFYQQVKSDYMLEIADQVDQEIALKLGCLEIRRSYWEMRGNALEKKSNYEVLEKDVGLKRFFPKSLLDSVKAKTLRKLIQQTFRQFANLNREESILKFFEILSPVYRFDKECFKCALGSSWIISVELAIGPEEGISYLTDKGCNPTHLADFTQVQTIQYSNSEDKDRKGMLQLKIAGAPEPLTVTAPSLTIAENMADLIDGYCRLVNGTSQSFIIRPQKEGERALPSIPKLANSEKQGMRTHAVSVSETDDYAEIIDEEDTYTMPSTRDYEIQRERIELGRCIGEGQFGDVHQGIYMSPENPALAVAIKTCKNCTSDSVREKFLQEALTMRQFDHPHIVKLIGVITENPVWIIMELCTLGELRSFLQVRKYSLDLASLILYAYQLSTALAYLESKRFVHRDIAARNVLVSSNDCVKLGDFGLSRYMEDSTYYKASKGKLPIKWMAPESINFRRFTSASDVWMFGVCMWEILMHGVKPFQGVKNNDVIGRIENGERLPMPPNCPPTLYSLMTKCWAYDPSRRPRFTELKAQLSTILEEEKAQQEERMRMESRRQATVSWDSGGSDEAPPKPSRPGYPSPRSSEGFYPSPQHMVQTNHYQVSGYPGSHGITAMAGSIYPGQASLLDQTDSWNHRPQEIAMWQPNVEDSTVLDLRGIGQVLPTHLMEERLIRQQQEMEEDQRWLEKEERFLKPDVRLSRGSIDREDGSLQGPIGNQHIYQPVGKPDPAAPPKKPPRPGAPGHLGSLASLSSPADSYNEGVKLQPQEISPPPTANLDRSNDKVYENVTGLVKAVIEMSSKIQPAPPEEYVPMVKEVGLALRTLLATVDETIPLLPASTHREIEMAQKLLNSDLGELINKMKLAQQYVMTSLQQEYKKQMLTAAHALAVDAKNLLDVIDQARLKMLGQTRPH
Chain of Homeodomain-interacting protein kinase 1 (Homo sapiens) (Q86Z02 whole entry, looked up, canonical isoform): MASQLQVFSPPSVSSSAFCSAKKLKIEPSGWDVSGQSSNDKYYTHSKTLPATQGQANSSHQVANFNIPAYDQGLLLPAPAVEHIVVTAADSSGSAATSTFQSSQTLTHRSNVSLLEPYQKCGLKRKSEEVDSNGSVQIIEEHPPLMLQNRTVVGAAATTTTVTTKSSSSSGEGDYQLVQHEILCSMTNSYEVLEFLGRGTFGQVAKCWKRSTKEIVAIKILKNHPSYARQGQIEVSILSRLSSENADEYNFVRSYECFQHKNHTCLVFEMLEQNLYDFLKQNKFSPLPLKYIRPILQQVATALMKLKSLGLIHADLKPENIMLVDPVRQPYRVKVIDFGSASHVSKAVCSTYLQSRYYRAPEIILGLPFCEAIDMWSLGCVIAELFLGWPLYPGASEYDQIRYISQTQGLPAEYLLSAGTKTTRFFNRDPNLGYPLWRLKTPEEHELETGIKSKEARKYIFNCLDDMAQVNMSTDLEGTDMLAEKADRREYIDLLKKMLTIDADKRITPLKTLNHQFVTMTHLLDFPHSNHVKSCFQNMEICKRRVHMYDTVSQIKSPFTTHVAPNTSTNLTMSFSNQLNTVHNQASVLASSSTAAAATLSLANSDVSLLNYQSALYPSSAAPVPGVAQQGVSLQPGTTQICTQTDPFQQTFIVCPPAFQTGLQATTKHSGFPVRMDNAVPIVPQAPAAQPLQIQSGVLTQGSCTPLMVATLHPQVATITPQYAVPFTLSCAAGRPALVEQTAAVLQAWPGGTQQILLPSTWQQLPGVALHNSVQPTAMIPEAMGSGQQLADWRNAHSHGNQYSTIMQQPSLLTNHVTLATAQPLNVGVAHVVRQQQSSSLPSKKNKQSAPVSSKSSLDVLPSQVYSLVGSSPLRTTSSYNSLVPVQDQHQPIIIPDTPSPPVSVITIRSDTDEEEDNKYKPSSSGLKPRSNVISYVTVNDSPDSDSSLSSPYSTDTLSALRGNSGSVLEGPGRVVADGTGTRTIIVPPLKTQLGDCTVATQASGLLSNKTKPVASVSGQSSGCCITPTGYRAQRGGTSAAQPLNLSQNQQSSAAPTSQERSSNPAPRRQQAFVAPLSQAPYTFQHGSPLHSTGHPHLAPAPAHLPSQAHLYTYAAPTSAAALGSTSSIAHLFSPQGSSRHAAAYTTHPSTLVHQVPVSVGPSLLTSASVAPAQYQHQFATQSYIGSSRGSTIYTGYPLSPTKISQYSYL

| SMILES | inhibition [1] | inhibition [2] | inhibition [3] | inhibition [4] | inhibition [5] | inhibition [6] | inhibition [7] | inhibition [8] | inhibition [9] | inhibition [10] | inhibition [11] |
| --- | --- | --- | --- | --- | --- | --- | --- | --- | --- | --- | --- |
| COC1CCN(C(=O)c2ccc(-c3cnc4c(c3)N(Cc3cc(Cl)ccc3C(F)(F)F)CCN4)cc2)CC1 | < 50% |  | < 50% | < 50% |  | 94% |  | < 50% | < 50% |  | < 50% |
| O=C(c1ccc(-c2cnc3c(c2)N(Cc2cc(Cl)ccc2C(F)(F)F)CCN3)cc1)N1CCCCC1 | < 50% |  | < 50% | < 50% |  | 84.4% |  | < 50% | < 50% |  | < 50% |
| FC(F)(F)c1ccc(Cl)cc1CN1CCNc2ncc(-c3ccnc(N4CCNCC4)c3)cc21 | < 50% | < 50% | < 50% | < 50% | < 50% | 100% | 73% | < 50% | < 50% | < 50% | < 50% |
| CC(=O)N1CCN(c2cc(-c3cnc4c(c3)N(Cc3cc(Cl)ccc3C(F)(F)F)CCN4)ccn2)CC1 | < 50% | < 50% | < 50% | < 50% | < 50% | 100% | < 50% | < 50% | < 50% | < 50% | < 50% |
| O=C(O)c1ccc(-c2cnc3c(c2)N(Cc2cc(Cl)ccc2C(F)(F)F)CCN3)cc1 | < 50% |  | < 50% | < 50% |  |  |  | < 50% | < 50% |  | < 50% |
| O=C(c1ccc(-c2cnc3c(c2)N(Cc2cc(Cl)ccc2C(F)(F)F)CCN3)cc1)N1CCC(N2CCCC2)CC1 | < 50% |  | < 50% | < 50% |  | 98.9% |  | < 50% | < 50% |  | < 50% |
| CN1CCN(c2ccc(-c3cnc4c(c3)N(Cc3c(F)ccc(F)c3Cl)CCN4)cn2)CC1 | < 50% | < 50% | < 50% | < 50% | < 50% | 83% | < 50% | < 50% | 70% | < 50% | < 50% |

Results, then the compound that gave them:

| inhibition [1] | inhibition [2] | inhibition [3] | inhibition [4] | inhibition [5] | inhibition [6] | inhibition [7] | inhibition [8] | inhibition [9] | inhibition [10] | inhibition [11] | SMILES |
| --- | --- | --- | --- | --- | --- | --- | --- | --- | --- | --- | --- |
| < 50% | < 50% | < 50% | < 50% | < 50% | 94% | < 50% | < 50% | < 50% | < 50% | < 50% | CN1CCN(c2ccc(-c3cnc4c(c3)N(Cc3cc(Cl)ccc3Cl)CCN4)cn2)CC1 |
| < 50% | < 50% | < 50% | < 50% | < 50% | 98% | < 50% | < 50% | < 50% | < 50% | < 50% | CN1CCN(c2ccc(-c3cnc4c(c3)N(Cc3cc(Cl)ccc3C(F)(F)F)CCN4)cn2)CC1 |
| < 50% | < 50% | < 50% | < 50% | < 50% | 67.2% | < 50% | < 50% | 72.2% | < 50% | < 50% | CN1CCN(c2ccc(-c3cnc4c(c3)N(Cc3cc(F)ccc3F)CCN4)cn2)CC1 |
